# Published values pooled from the literature.
# Compare with care: the assays were run in different laboratories.
# Target: Megakaryocyte-associated tyrosine-protein kinase (MATK, Homo sapiens, UniProt P42679)
# One construct used (P42679 1-507): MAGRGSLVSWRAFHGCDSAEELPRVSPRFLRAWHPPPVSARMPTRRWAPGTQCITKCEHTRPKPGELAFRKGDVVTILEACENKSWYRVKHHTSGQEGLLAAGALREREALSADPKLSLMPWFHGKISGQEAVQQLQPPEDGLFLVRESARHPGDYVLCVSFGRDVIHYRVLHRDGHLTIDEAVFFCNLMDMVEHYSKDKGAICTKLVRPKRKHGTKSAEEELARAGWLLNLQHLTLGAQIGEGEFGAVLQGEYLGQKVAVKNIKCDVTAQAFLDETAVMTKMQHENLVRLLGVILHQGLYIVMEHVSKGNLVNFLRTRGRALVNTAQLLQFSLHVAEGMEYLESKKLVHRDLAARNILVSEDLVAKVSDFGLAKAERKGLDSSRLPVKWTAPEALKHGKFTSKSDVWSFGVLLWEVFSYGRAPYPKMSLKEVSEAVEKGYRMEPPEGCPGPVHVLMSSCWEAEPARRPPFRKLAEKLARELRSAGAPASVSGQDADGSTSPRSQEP
SMILES,read-out,action,technique,tested at,endpoint,result
COc1cc2ncnc(Nc3ccc(Oc4ccccc4)cc3C)c2cc1OC,enzyme activity,inhibitor,,1 µM,inhibition,0%
O=C(O)[C@@H]1[C@@H](Cn2nnc3ccccc3c2=O)CC[C@H]1C(=O)c1ccc(OCCC2CCOCC2)cc1,cell-free assay,,competition with immobilised ligand,1 µM,remaining binding,95%
Cc1ccc(C(=O)Nc2ccc(CN3CCN(C)CC3)c(C(F)(F)F)c2)cc1C#Cc1cnc2cccnn12,enzyme activity,inhibitor,,23.5 nM,remaining activity,52%
O=C(Nc1cnn(-c2csc(C(=O)NC3COC3)c2)c1)Nc1ccccc1Cl,enzyme activity,inhibitor,,5 µM,remaining activity,99.7%
N#CCCc1ccc2c(c1)-c1[nH]c3ccc([N+](=O)[O-])cc3c1CC(=O)N2,cell-free assay,,,0.5 µM,remaining signal,101%
CN(C(=O)c1ccccc1)c1cc(N(C)c2ccc3c(c2)CCc2ccc(C(=O)NCCN4CCOCC4)cc2C3=O)ccc1F,cell-free assay,,competition with immobilised ligand,1 µM,remaining binding,84%
O=C(Nc1cnn(-c2csc(C(=O)NC3COC3)c2)c1)Nc1c(F)cccc1Cl,enzyme activity,inhibitor,,5 µM,remaining activity,100%
CN(C)C(=O)Cn1cc(-c2nc([C@@](C)(c3ccc(-c4cnc(N)nc4)cc3)C3CC3)no2)cn1,cell-free assay,,competition with immobilised ligand,1 µM,remaining binding,77%
O=C1Nc2ccc(Cl)cc2C1=Cc1cc(Cl)c(O)c(Cl)c1,cell-free assay,,,0.5 µM,remaining signal,82.2%
CC(C)(C)c1nc2c(s1)c1nc(N)ncc1c1ccc(NS(=O)(=O)c3c(F)cccc3F)c(F)c12,enzyme activity,inhibitor,radiometric,1 µM,remaining activity,101%
Cc1cnn2ncc(-c3ccnc(N(C)C)n3)c2c1,binding,,,1 µM,remaining binding,100%
O=c1nc(-c2ccccn2)sc2ccccc12,binding,,competition with immobilised ligand,1 µM,remaining binding,100%
